The source made the active and inactive calls. No cut-off for these calls is given here.
Columns and labels:
Homo sapiens = organism: Homo sapiens; experiment: Inhibition of human DDR at 0.5 uM relative to control
HUVEC = experiment: Growth inhibition of HUVEC at 10 uM after 72 hrs by CellTiter-Glo assay relative to control; format: functional; conditions: Homo sapiens, read-out: GI
Summary of the method: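 Cells in exponential phase seeded at 2000–4000 cells/well, then exposed 72 h at 37 °C, 5% CO2 with 0.1% final DMSO. Single-point screen at 10 μM final. […] Read-out was CellTiter-Glo luminescence.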

A-431 = experiment: Growth inhibition of human A431 cells at 10 uM after 72 hrs by CellTiter-Glo assay relative to control; format: functional; conditions: A-431, 72 h, read-out: GI
Summary of the method: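 A431 cells seeded at 2000–4000 cells/well and treated with 10 μM final compound, 0.1% DMSO, for 72 h at 37 °C, 5% CO2. Viability read by CellTiter-Glo. Inhibition ratio = 1 − Vsample/Vvehicle control; triplicate.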

HL-60(TB) = experiment: Cytotoxicity against human HL-60(TB) cells after 48 hrs by SRB assay; format: functional; conditions: HL-60, 48 h
Summary of the method: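 NCI-60 panel screen. Cells grown in RPMI 1640 with 5% FBS and 2 mM L-glutamine, plated at 5000–40 000 cells/well by doubling time, and preincubated 24 h at 37 °C in 5% CO2; Tz plates fixed at drug addition. Five concentrations, 1-log steps from 10−4 to 10−8 M, for 48 h. Suspension cells fixed with TCA (16% final), stained with 0.4% SRB, read at 515 nm. GI50, TGI and LC50 from percent-growth formulas.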

MOLT-4 = experiment: Cytotoxicity against human MOLT4 cells after 48 hrs by SRB assay; format: functional; conditions: MOLT-4, 48 h
Summary of the method: (§1)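 NCI-60 panel; cells grown in RPMI 1640 with 5% FBS and 2 mM L-glutamine, plated at 5000–40 000 cells/well by doubling time, preincubated 24 h (37 °C, 5% CO2). Drug added at five concentrations, 1-log steps from 10−4 to 10−8 M, for 48 h. Fixed with TCA, stained with 0.4% SRB, absorbance read at 515 nm. Percent growth computed against time-zero and untreated controls; GI50, TGI and LC50 derived.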

RPMI-8226 = experiment: Cytotoxicity against human RPMI8226 cells after 48 hrs by SRB assay; format: functional; conditions: RPMI-8226, 48 h; summary of the method: as §1
A549 = experiment: Cytotoxicity against human A549 cells after 48 hrs by SRB assay; format: functional; conditions: A549, 48 h; summary of the method: as §1
NCI-H322M = experiment: Cytotoxicity against human NCI-H322M cells after 48 hrs by SRB assay; format: functional; summary of the method: as §1
NCI-H522 = experiment: Cytotoxicity against human NCI-H522 cells after 48 hrs by SRB assay; format: functional; conditions: NCI-H522, 48 h; summary of the method: as §1
COLO 205 = experiment: Cytotoxicity against human COLO205 cells after 48 hrs by SRB assay; format: functional; conditions: COLO 205, 48 h; summary of the method: as §1
U-251 = experiment: Cytotoxicity against human U251 cells after 48 hrs by SRB assay; format: functional; conditions: U-251, 48 h
Summary of the method: (§2)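 NCI-60 panel, five doses at 1-log steps from 10−4 to 10−8 M. Cells grown in RPMI 1640 with 5% FBS and 2 mM L-glutamine, seeded at 5000–40 000 cells/well and preincubated 24 h. Tz plates were TCA-fixed at drug addition. Drug exposure 48 h at 37 °C, then TCA fixation, 0.4% SRB stain and absorbance at 515 nm. GI50 taken from percent growth relative to Tz and control.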

LOX IMVI = experiment: Cytotoxicity against human LOXIMVI cells after 48 hrs by SRB assay; format: functional; summary of the method: as §1
SK-MEL-5 = experiment: Cytotoxicity against human SK-MEL-5 cells after 48 hrs by SRB assay; format: functional; conditions: SK-MEL-5, 48 h; summary of the method: as §1
UACC-257 = experiment: Cytotoxicity against human UACC257 cells after 48 hrs by SRB assay; format: functional; conditions: UACC-257, 48 h; summary of the method: as §2
OVCAR-3 = experiment: Cytotoxicity against human OVCAR3 cells after 48 hrs by SRB assay; format: functional; conditions: OVCAR-3, 48 h; summary of the method: as §1
BT-549 = experiment: Cytotoxicity against human BT549 cells after 48 hrs by SRB assay; format: functional; conditions: BT-549, 48 h; summary of the method: as §1
T47D = experiment: Cytotoxicity against human T47D cells after 48 hrs by SRB assay; format: functional; summary of the method: as §2
[1] = Potency index, ratio of test compound LC50 to sorafenib LC50 for human renal cancer cells; format: functional, Renal cancer cell
Leukemia cell [2] = experiment: Potency index, ratio of sorafenib GI50 to test compound GI50 for human leukemia cells; format: functional
Summary of the method: (§3)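 GI50 is the concentration giving 50% reduction in net protein increase relative to control. Potency index is the reference-drug GI50 divided by the test-compound GI50.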

[3] = Potency index, ratio of sorafenib GI50 to test compound GI50 for human ovarian cancer cells; format: functional, Ovarian cancer cell; summary of the method: as §3
Leukemia cell [4] = experiment: Potency index, ratio of sunitinib GI50 to test compound GI50 for human leukemia cells; format: functional; summary of the method: as §3
[5] = Potency index, ratio of sunitinib GI50 to test compound GI50 for human breast cancer cells; format: functional, Breast cancer cell; summary of the method: as §3
[6] = Potency index, ratio of sorafenib GI50 to test compound GI50 for human CNS cancer cells; format: functional, CNS cancer cell; summary of the method: as §3
[7] = Potency index, ratio of sunitinib GI50 to test compound GI50 for human CNS cancer cells; format: functional, CNS cancer cell; summary of the method: as §3
[8] = target: Vascular endothelial growth factor receptor 2 (Homo sapiens, UniProt P35968); experiment: Inhibition of VEGFR2 in human prostate cancer cells assessed as decrease in Akt activation at 10 uM relative to control
Vascular endothelial growth factor receptor 2, sequence (P35968 whole entry): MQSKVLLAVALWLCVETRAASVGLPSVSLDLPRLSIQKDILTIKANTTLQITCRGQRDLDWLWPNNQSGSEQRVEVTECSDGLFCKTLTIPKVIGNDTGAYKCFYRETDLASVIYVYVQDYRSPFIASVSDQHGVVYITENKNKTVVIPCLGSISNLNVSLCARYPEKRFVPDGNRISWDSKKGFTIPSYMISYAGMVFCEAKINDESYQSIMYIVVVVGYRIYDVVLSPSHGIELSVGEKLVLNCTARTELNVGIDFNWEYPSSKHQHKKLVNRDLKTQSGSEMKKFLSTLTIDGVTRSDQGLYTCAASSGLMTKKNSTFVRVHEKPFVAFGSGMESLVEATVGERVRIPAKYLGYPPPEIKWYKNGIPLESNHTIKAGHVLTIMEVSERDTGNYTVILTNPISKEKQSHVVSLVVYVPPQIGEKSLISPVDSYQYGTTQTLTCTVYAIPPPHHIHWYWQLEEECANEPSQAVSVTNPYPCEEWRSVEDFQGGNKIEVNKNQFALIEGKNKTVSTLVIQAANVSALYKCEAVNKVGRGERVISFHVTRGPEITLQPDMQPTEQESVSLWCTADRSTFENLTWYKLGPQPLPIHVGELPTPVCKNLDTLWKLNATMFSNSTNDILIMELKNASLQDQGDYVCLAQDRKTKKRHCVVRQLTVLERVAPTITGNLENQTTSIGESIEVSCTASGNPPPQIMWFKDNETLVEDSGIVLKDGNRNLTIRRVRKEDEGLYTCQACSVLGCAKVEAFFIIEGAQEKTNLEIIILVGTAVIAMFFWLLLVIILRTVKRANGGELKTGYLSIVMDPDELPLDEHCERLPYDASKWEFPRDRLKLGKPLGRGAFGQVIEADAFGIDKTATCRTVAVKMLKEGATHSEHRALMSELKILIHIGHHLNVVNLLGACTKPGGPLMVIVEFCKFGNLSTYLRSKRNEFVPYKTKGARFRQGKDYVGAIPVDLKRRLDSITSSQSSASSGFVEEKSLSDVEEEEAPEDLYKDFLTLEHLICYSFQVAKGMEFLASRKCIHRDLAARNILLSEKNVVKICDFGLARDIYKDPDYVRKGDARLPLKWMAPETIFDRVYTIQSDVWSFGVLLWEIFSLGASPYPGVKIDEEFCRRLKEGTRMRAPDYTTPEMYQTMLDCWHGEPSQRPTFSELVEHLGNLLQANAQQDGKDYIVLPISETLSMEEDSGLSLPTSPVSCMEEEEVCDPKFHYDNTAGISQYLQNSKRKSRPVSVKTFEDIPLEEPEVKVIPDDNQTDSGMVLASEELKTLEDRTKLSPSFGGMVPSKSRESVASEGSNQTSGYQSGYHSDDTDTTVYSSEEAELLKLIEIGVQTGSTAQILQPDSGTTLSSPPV

[9] = target: Fibroblast growth factor receptor 4 (Homo sapiens) (UniProt P22455); experiment: Inhibition of human FGFR4 at 0.5 uM relative to control
Fibroblast growth factor receptor 4 (Homo sapiens), sequence (P22455 22-802 limits assumed): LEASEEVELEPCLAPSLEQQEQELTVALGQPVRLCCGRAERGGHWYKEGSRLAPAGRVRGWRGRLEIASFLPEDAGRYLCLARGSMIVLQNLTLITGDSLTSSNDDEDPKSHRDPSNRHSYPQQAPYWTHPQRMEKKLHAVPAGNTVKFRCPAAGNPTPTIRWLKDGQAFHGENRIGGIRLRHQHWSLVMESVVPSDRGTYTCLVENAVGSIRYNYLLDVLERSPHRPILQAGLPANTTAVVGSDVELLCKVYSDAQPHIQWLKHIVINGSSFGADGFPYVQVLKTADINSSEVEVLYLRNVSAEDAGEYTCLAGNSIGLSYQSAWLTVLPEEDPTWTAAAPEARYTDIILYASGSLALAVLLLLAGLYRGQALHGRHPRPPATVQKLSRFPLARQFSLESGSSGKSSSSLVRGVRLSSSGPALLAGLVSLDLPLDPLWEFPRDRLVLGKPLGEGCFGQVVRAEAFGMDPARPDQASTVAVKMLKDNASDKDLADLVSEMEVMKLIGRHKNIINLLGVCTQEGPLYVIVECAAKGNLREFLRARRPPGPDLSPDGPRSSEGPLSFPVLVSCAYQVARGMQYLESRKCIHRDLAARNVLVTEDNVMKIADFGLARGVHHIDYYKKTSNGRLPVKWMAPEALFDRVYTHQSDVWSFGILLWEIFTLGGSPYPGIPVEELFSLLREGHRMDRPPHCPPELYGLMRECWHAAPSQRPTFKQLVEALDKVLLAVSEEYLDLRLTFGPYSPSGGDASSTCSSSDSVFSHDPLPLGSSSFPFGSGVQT

[10] = target: Ephrin type-A receptor 2 (Homo sapiens) (UniProt P29317); experiment: Inhibition of human EPHA2 at 0.5 uM relative to control
Ephrin type-A receptor 2 (Homo sapiens), sequence (P29317 whole entry): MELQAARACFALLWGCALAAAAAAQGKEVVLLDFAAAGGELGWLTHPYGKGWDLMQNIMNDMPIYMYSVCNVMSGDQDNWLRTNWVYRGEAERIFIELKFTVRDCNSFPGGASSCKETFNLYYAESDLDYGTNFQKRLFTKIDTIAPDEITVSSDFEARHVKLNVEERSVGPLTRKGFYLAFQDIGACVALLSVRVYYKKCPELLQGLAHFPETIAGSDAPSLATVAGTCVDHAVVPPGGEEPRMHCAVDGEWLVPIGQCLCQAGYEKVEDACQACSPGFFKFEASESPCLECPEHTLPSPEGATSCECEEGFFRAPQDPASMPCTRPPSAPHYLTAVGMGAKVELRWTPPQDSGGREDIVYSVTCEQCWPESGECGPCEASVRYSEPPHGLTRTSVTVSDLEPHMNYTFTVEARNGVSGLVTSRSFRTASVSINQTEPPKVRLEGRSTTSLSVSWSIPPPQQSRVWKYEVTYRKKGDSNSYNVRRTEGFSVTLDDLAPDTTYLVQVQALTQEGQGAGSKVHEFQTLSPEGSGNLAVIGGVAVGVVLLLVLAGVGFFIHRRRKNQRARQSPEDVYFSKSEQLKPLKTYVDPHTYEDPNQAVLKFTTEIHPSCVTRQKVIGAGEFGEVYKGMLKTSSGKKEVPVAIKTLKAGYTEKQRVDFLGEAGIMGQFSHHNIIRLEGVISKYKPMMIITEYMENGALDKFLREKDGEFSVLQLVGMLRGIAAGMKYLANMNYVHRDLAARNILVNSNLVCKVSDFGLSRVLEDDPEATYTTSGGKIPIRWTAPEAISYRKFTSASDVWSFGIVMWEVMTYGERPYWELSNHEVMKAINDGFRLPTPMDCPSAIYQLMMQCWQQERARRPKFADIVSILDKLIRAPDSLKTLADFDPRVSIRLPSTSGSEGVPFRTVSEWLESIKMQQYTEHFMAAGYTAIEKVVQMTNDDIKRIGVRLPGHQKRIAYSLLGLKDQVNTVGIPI

[11] = target: Mitogen-activated protein kinase kinase kinase 7 (Homo sapiens) (UniProt O43318); experiment: Inhibition of human TAK1 at 0.5 uM relative to control
Mitogen-activated protein kinase kinase kinase 7 (Homo sapiens), sequence (O43318 whole entry, looked up): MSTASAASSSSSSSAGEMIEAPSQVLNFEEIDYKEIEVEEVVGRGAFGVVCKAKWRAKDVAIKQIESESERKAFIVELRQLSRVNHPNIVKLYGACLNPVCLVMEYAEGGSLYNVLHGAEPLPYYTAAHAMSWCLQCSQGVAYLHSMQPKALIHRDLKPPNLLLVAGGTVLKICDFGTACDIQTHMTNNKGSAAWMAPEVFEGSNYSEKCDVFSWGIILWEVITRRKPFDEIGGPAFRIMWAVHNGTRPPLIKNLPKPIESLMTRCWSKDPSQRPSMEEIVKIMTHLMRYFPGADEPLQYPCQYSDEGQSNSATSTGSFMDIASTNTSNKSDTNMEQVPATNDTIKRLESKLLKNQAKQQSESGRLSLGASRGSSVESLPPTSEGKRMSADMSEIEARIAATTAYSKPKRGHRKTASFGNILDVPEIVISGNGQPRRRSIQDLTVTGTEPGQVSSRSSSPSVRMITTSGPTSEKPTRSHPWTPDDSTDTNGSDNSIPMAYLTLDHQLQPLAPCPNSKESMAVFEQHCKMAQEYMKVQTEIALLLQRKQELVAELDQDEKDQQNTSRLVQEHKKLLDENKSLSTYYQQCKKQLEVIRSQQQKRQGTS

[12] = read-out: LC50 (the source's name)

## COc1cc2ncnc(Oc3ccc(NC(=O)Nc4ccc(CN5CCOCC5)c(C(F)(F)F)c4)c4ccccc34)c2cc1OC
Homo sapiens
  inhibition: Active
HUVEC
  inhibition of growth at 10 µM: 97.1%
A-431
  inhibition of growth at 10 µM: 57.7%
HL-60(TB)
  GI50: 0.38 µM
  TGI: 2.14 µM
HL-60(TB); [12]
  CC50: > 100 µM
MOLT-4
  GI50: 0.19 µM
  TGI: 1.82 µM
MOLT-4; [12]
  CC50: > 100 µM
RPMI-8226
  GI50: 0.39 µM
  TGI: 2.95 µM
RPMI-8226; [12]
  CC50: > 100 µM
A549
  GI50: 0.55 µM
  TGI: 10.7 µM
A549; [12]
  CC50: 81.3 µM
NCI-H322M
  GI50: 0.56 µM
  TGI: 15.1 µM
NCI-H322M; [12]
  CC50: 93.3 µM
NCI-H522
  GI50: 0.31 µM
  TGI: 3.8 µM
NCI-H522; [12]
  CC50: > 100 µM
COLO 205
  GI50: 0.38 µM
  TGI: 3.39 µM
COLO 205; [12]
  CC50: > 100 µM
U-251
  GI50: 1.05 µM
  TGI: 3.98 µM
U-251; [12]
  CC50: 27.5 µM
LOX IMVI
  GI50: 1.1 µM
  TGI: 2.82 µM
LOX IMVI; [12]
  CC50: 7.24 µM
SK-MEL-5
  GI50: 0.45 µM
  TGI: 2.69 µM
SK-MEL-5; [12]
  CC50: 17 µM
UACC-257
  GI50: 0.79 µM
  TGI: 3.98 µM
UACC-257; [12]
  CC50: 47.9 µM
OVCAR-3
  GI50: 1 µM
  TGI: 9.55 µM
OVCAR-3; [12]
  CC50: 42.7 µM
BT-549
  GI50: 1.15 µM
  TGI: 7.41 µM
BT-549; [12]
  CC50: 34.7 µM
T47D
  GI50: 0.25 µM
  TGI: 4.27 µM
T47D; [12]
  CC50: > 100 µM
[1]
  RatioLC50: 2
Leukemia cell [2]
  RatioGI50: 3.9 - 9.5
[3]
  RatioGI50: 3.9 - 9.5
Leukemia cell [4]
  RatioGI50: 5 - 7.7
[5]
  RatioGI50: 5 - 7.7
[6]
  RatioGI50: 1.6 - 2.9
[7]
  RatioGI50: 1.1 - 3.7
[8]
  inhibition: < 20%
[9]
  inhibition: > 96%
[10]
  inhibition: Active
[11]
  inhibition: Active

— ChEMBL document CHEMBL4028913, “Discovery of Novel Potent VEGFR-2 Inhibitors Exerting Significant Antiproliferative Activity against Cancer Cell Lines” (J Med Chem, 2018)
